The text below walks through data of ChEMBL document CHEMBL1136477, “beta-alanine dipeptides as MC4R agonists” (Bioorg Med Chem Lett, 2003).

In experiment [1] the target is T1, Melanocortin receptor 4 (Homo sapiens, UniProt P32245). Put plainly: Binding activity was measured using membranes of Hi5 cells expressing the human MC4R receptors. Type of experiment: cell membranes, BTI-TN-5B1-4.
Experiment [2] can be described thus: Intrinsic activity was expressed as percent of maximal activity achieved by NDP-alpha-MSH. It counts as functional. Put shortly:
(§1)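 HEK293 cells stably expressing human MC4R (MEM, G418, 10% heat-inactivated FBS) seeded 5×10^4 cells/well overnight. Then 10 min at 37 °C with 0.1 mM IBMX and increasing compound (1% DMSO final). After lysis, cAMP read by SPA kit. EC50 by non-linear regression. Intrinsic activity is % of NDP-a-MSH maximum. Run twice or three times in duplicate.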

Experiment [3] concerns the target T1, Melanocortin receptor 4. Nature of the experiment: Stimulation of adenylate cyclase in HEK293 cells expressing the human MC4R receptor was determined by measuring cAMP accumulation using the RPA559 SPA assay. It counts as functional, cell-based. Put shortly: as §1
(In general: Changes in cAMP serve as a functional read-out for many G protein-coupled receptors.)

T1 sequence (P32245 whole entry): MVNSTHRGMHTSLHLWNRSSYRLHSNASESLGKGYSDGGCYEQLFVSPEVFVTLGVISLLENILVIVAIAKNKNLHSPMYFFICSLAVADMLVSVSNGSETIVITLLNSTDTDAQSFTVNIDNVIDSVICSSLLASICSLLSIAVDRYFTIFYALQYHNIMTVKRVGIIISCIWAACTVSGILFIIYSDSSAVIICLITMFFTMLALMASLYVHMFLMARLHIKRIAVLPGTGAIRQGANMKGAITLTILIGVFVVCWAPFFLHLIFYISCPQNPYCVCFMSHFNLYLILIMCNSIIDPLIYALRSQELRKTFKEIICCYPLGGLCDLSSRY

As to `O=C(CCNC(=O)c1ccccc1)N[C@H](Cc1ccc(Cl)cc1)C(=O)N1CCC(Cn2cncn2)(C2CCCCC2)CC1`, in experiment [1], the IC50 (usually the concentration needed to halve the response being measured) was determined as 0.09 µM.

Compound `CC(=O)NCCC(=O)N[C@H](Cc1ccc(Cl)cc1)C(=O)N1CCC(Cn2cncn2)(C2CCCCC2)CC1` yielded an IC50 in experiment [1] of 0.012 µM. In the case of `NCCC(=O)N[C@H](Cc1ccc(Cl)cc1)C(=O)N1CCC(Cn2cncn2)(C2CCCCC2)CC1`, in experiment [1], the IC50 turned out to be 0.016 µM. The compound further displayed a Max stimulation in experiment [2] of 92%. In experiment [3], the EC50 (as a rule, the concentration giving half of the maximal effect) stood at 0.17 µM. `O=C(N[C@H](Cc1ccc(Cl)cc1)C(=O)N1CCC(Cn2cncn2)(C2CCCCC2)CC1)[C@H]1Cc2ccccc2CN1` showed a Max stimulation in experiment [2] of 99%. Take `O=C(N[C@H](Cc1ccc(Cl)cc1)C(=O)N1CCC(Cn2cncn2)(C2CCCCC2)CC1)C1CNC1`: the 50% inhibitory concentration (IC50) in experiment [1] came out at 0.016 µM. The compound `O=C(CCNC(=O)[C@@H]1CCCNC1)N[C@H](Cc1ccc(Cl)cc1)C(=O)N1CCC(Cn2cncn2)(C2CCCCC2)CC1` gave an IC50 in experiment [1] of 0.025 µM. Compound `O=C(CCNCc1ccccc1)N[C@H](Cc1ccc(Cl)cc1)C(=O)N1CCC(Cn2cncn2)(C2CCCCC2)CC1` registered an IC50 in experiment [1] of 0.014 µM. On the same count and under the same terms, then `O=C(C[C@@H]1CCCN1)N[C@H](Cc1ccc(Cl)cc1)C(=O)N1CCC(Cn2cncn2)(C2CCCCC2)CC1`, with 0.022 µM; and `O=C(CCN(Cc1ccccc1)Cc1ccccc1)N[C@H](Cc1ccc(Cl)cc1)C(=O)N1CCC(Cn2cncn2)(C2CCCCC2)CC1`, with 0.11 µM. As for `O=C(CCN1CCCCC1)NCCC(=O)N[C@H](Cc1ccc(Cl)cc1)C(=O)N1CCC(Cn2cncn2)(C2CCCCC2)CC1`, the concentration for half-maximal inhibition (IC50) in experiment [1] was found to be 0.012 µM. `CNCCC(=O)N[C@H](Cc1ccc(Cl)cc1)C(=O)N1CCC(Cn2cncn2)(C2CCCCC2)CC1`: the IC50 in experiment [1] is 0.01 µM. This compound gave a Max stimulation in experiment [2] of 98%. For the same compound, a half-maximal effect in experiment [3] (EC50) was put at 0.07 µM. In the case of `CN(C)CCC(=O)NCCC(=O)N[C@H](Cc1ccc(Cl)cc1)C(=O)N1CCC(Cn2cncn2)(C2CCCCC2)CC1`, the IC50 in experiment [1] was determined as 0.011 µM.

`CN(C)CCC(=O)N[C@H](Cc1ccc(Cl)cc1)C(=O)N1CCC(Cn2cncn2)(C2CCCCC2)CC1` yielded an IC50 in experiment [1] of 0.01 µM. The compound further yielded a Max stimulation in experiment [2] of 98%. This compound returned an EC50 in experiment [3] of 0.04 µM.

Turning to `O=C(N[C@H](Cc1ccc(Cl)cc1)C(=O)N1CCC(Cn2cncn2)(C2CCCCC2)CC1)[C@@H]1CCCNC1`, in experiment [1], the IC50 is 0.012 µM. On the same count and under the same terms, then `O=C(CCNC(=O)C(F)(F)F)N[C@H](Cc1ccc(Cl)cc1)C(=O)N1CCC(Cn2cncn2)(C2CCCCC2)CC1`, with 0.18 µM; and `O=C(CCNC(=O)[C@H]1CCCNC1)N[C@H](Cc1ccc(Cl)cc1)C(=O)N1CCC(Cn2cncn2)(C2CCCCC2)CC1`, with 0.022 µM; and `CC(C)(N)CC(=O)N[C@H](Cc1ccc(Cl)cc1)C(=O)N1CCC(Cn2cncn2)(C2CCCCC2)CC1`, with 0.018 µM. `CC(C)(CN)C(=O)N[C@H](Cc1ccc(Cl)cc1)C(=O)N1CCC(Cn2cncn2)(C2CCCCC2)CC1` showed an IC50 in experiment [1] of 0.03 µM. The same measure, in the same setting: then `COCC(=O)NCCC(=O)N[C@H](Cc1ccc(Cl)cc1)C(=O)N1CCC(Cn2cncn2)(C2CCCCC2)CC1`, with 0.021 µM. The same measure, in the same setting: as for `O=C(N[C@H](Cc1ccc(Cl)cc1)C(=O)N1CCC(Cn2cncn2)(C2CCCCC2)CC1)[C@H]1CCCNC1`, the figure is 0.009 µM.
